pIC50: −log10 of the molar value. Active and inactive are the calls of the source. The calls are words filed in the database; no cut-off is given here.
Assays:
RAW264.7 [1] = test: Cytotoxicity against mouse RAW264.7 cells assessed as reduction in cell viability up to 100 uM incubated for 24 hrs under dark condition by MTT assay; assay type: cell-based; conditions: raw264.7, 24 h
HFL1 [2] = test: Cytotoxicity against human HFL1 cells assessed as reduction in cell viability up to 100 uM incubated for 24 hrs under dark condition by MTT assay; assay type: cell-based; conditions: hfl1, 24 h
A549 [3] = test: Cytotoxicity against human A549 cells assessed as reduction in cell viability up to 100 uM incubated for 24 hrs under dark condition by MTT assay; assay type: cell-based; conditions: a549, 24 h
[4] = Drug uptake in human A549 cells assessed as clustering of emission at 1 uM after 1 hr by confocal microscopy; assay type: ADME, cell-based; conditions: a549, 1 h
In short: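 A549 cells exposed 1 h at 1 μM with a media control. Hoechst nuclear counterstain. Confocal imaging at 63×, compound emission read in the green channel.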

[5] = Drug uptake in mouse RAW264.7 cells at 5 uM after 4 hrs by Hoechst 33258 staining based fluorescence microscopic analysis; assay type: ADME, cell-based; conditions: raw264.7, 4 h
RAW264.7 [6] = test: Antiinflammatory activity against LPS-stimulated mouse RAW264.7 cells assessed as inhibition of TNF-alpha production at 40 nM incubated for 10 hrs under dark conditions followed by LPS stimulation for 1 hr by ELISA; assay type: functional, cell-based; conditions: time 11.0 hrs
In short: (§1)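 TNF-α suppression in RAW 264.7 macrophages challenged with LPS. Dark and illuminated treatments run as independent experiments. Mean ± SEM from three independent experiments, compared with the LPS positive control and with the matching non-illuminated treatment.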

[7] = Drug uptake in lysosome of human A549 cells at 25 uM measured after 1 hr by LysoTracker Red based confocal microscopic analysis; assay type: ADME, subcellular; conditions: a549, 1 h
RAW264.7 [8] = test: Antiinflammatory activity against LPS-stimulated mouse RAW264.7 cells assessed as inhibition of TNF-alpha production incubated for 4 hrs followed by illumination with blue LED array for 1 hr and later incubated for 6 hrs under dark conditions followed by LPS stimulation for 1 hr by ELISA; assay type: functional, cell-based; conditions: time 12.0 hrs; in short: as §1
[9] = Drug uptake in endoplasmic reticulum of human A549 cells at 25 uM measured after 1 hr by ER-Tracker Red based confocal microscopic analysis; assay type: ADME; conditions: a549, 1 h
In short: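 A549 cells treated 1 h at 25 μM (vehicle 0.4% DMSO), then counterstained with Hoechst 33342 and ER-Tracker Red. Imaged by confocal microscopy. Overlap given as Pearson's colocalization coefficient, mean ± SEM over 27 cells examined individually across three separate experiments. Line intensity profiles of regions of interest taken over 20 μm.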

[10] = Drug uptake in mitochondria of human A549 cells at 25 uM measured after 1 hr by MitoTracker Deep Red based confocal microscopic analysis; assay type: ADME; conditions: a549, 1 h
A549 [11] = test: Cytotoxicity against human A549 cells assessed as inhibition of cell viability preincubated under visible light-induced CO release condition for 1 hr followed by incubation with drug for 23 hrs by MTT assay; assay type: functional, cell-based
[12] = Drug uptake in human HFL1 cells at 1 uM after 4 hrs by Hoechst 33258 staining based fluorescence microscopic analysis; assay type: ADME, cell-based; conditions: hfl1, 4 h
A549 [13] = test: Cytotoxicity against human A549 cells assessed as reduction in cell viability incubated for 24 hrs under dark condition by MTT assay; assay type: cell-based; conditions: A549, 24 h
[14] = Drug uptake in human A549 cells at 1 uM after 4 hrs by Hoechst 33342 staining based fluorescence microscopic analysis; conditions: a549, 4 h
RAW264.7 [15] = test: Cytotoxicity against mouse RAW264.7 cells assessed as reduction in cell viability incubated for 24 hrs under dark condition by MTT assay; assay type: cell-based; conditions: RAW264.7, 24 h
HFL1 [16] = test: Cytotoxicity against human HFL1 cells assessed as reduction in cell viability incubated for 24 hrs under dark condition by MTT assay; assay type: cell-based; conditions: HFL1, 24 h

Compound | Activity (RAW264.7 [1]) | Activity (HFL1 [2]) | Activity (A549 [3]) | Activity (RAW264.7 [8]) | pIC50 (A549 [11]) | pIC50 (A549 [13]) | pIC50 (RAW264.7 [15]) | other results
O=C(Oc1cc2ccccc2cc1C(=O)O)c1ccccc1 | Non-Toxic | Non-Toxic | Non-Toxic | – | – | – | – | –
CCN(CC)c1ccc(-c2oc3cc4ccccc4cc3c(=O)c2O)cc1 | – | Non-Toxic | Non-Toxic | Active | 4.97 | < 4.00 | 4.17 | Drug uptake [4]: Active; Drug uptake [5]: Active; Activity (RAW264.7 [6]): Active; Drug uptake [7]: Active; Drug uptake [9]: Active; Drug uptake [10]: Active; Drug uptake [12]: Active; Drug uptake [14]: Active
CCN(CC)c1ccc(C(=O)Oc2cc3ccccc3cc2C(=O)O)cc1 | Non-Toxic | Non-Toxic | Non-Toxic | – | – | – | – | –
O=C(NCC[P+](c1ccccc1)(c1ccccc1)c1ccccc1)c1ccc(-c2oc3cc4ccccc4cc3c(=O)c2O)cc1 | – | – | – | – | 5.34 | 4.85 | – | –
O=c1c(O)c(-c2ccccc2)oc2cc3ccccc3cc12 | – | – | – | Active | 4.12 | 4.10 | 4.32 | pIC50 (HFL1 [16]): 4.19

Reference: ChEMBL document CHEMBL5034049, “Flavonol-Based Carbon Monoxide Delivery Molecule with Endoplasmic Reticulum, Mitochondria, And Lysosome Localization” (ACS Med Chem Lett, 2022)
